From ChEMBL document CHEMBL5257087, “Anti-inflammatory Activity of Tanshinone-Related Diterpenes from Perovskia artemisioides Roots” (2023) come the findings set out here.

Experiment [1] relates to J774.A1. The experiment can be described thus: Antiinflammatory activity in mouse J774.A1 macrophages assessed as reduction in LPS-induced nitrite production at 12.5 to 50 uM preincubated for 1 hr followed by LPS stimulation and measured after 24 hrs by griess reagent based assay. The experiment is classed as functional, cell-based. The following applies: dose 12.5-50 µM, time 25.0 hrs. Put shortly: (§1)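 Macrophages adhered 3 h at 5 × 10^4 cells/well, then were exposed to compound (50–12.5 μM) for 1 h before E. coli LPS (10 μg/mL) was added. After 24 h, nitrite in the medium was reacted with Griess reagent for 10 min at room temperature and absorbance read at 550 nm. Values are in μM from a sodium nitrite standard curve. L-NAME (1 μM) served as reference. Data are mean ± SEM, n ≥ 3, triplicate.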

Experiment [2] deals with J774.A1. The experiment is described as follows: Antiinflammatory activity in mouse J774.A1 macrophages assessed as inhibition of LPS-induced NO production at 12.5 to 50 uM preincubated for 1 hr followed by LPS stimulation and measured after 24 hrs by griess reagent based assay. The following applies: dose 12.5-50 µM, time 25.0 hrs. In kind it is functional, cell-based. Put shortly:
as §1

For experiment [3], the system named is J774.A1. The experiment can be described thus: Antiinflammatory activity in mouse J774.A1 macrophages assessed as inhibition of LPS-induced iNOS expression at 12.5 to 50 uM preincubated for 1 hr followed by LPS stimulation and measured after 24 hrs by cytofluorimetry analysis. The experiment is classed as functional, cell-based. The following applies: dose 12.5-50 µM, time 25.0 hrs. In outline: (§2)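 J774A.1 cells plated at 5 × 10^4 cells/well and allowed to adhere 3 h at 37 °C. Compounds were added 1 h before and then together with E. coli LPS (10 μg/mL) for 24 h. Cells were fixed and permeabilized, then stained with anti-iNOS or anti-COX-2 and a secondary antibody. Read as mean fluorescence intensity by flow cytometry. Indomethacin (1 μM) served as positive control. At least three independent experiments, each in triplicate.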

Experiment [4] relates to J774.A1. The experiment can be described thus: Antiinflammatory activity in mouse J774.A1 macrophages assessed as inhibition of LPS-induced COX2 expression at 12.5 to 50 uM preincubated for 1 hr followed by LPS stimulation and measured after 24 hrs by cytofluorimetry analysis. The experiment is classed as functional, cell-based. The following applies: dose 12.5-50 µM, time 25.0 hrs. In outline: as §2

Experiment [5] relates to J774.A1. The experiment is described as follows: Antioxidant activity in mouse J774.A1 macrophages assessed as inhibition of LPS-induced nitrotyrosine formation at 12.5 to 50 uM preincubated for 1 hr followed by LPS stimulation and measured after 24 hrs by cytofluorimetry analysis. The experiment is classed as functional, cell-based. The following applies: dose 12.5-50 µM, time 25.0 hrs. In outline: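 Cells were pretreated 1 h with compound (50–12.5 μM), then LPS (10 μg/mL) was added for 24 h. Cells were harvested, PBS-washed, fixed 20 min and permeabilized 30 min. They were stained 30 min with rabbit anti-nitrotyrosine, then 30 min with secondary antibody. Mean fluorescence intensity was read by flow cytometry. L-NAME and indomethacin (1 μM each) were positive controls. Mean ± SEM of at least three experiments, each in triplicate.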

Experiment [6] concerns J774.A1. The experiment can be described thus: Antioxidant activity in mouse J774.A1 macrophages assessed as inhibition of LPS-induced intracellular ROS production at 12.5 to 50 uM preincubated for 1 hr followed by LPS stimulation and measured after 24 hrs by DCFH2-DA probe based fluorescence analysis. The experiment is classed as functional, cell-based. The following applies: dose 12.5-50 µM, time 25.0 hrs. Put shortly: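 Macrophages (J774A.1, 5 × 10^4 cells/well, 3 h adherence) were given the compound (50–12.5 µM) 1 h before and during LPS (10 µg/mL). After 24 h cells were collected and washed twice in PBS, then loaded with 10 µM H2DCF-DA in PBS at 37 °C for 15 min. DCF fluorescence was read by flow cytometry as mean fluorescence intensity versus LPS alone. Means ± SEM, ≥3 independent experiments, each in triplicate.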

The test system of experiment [7] is J774.A1. The experiment can be described thus: Antiproliferative activity against mouse J774.A1 cells assessed as reduction in cell viability at 100 uM incubated for 24 hrs by MTT assay. The experiment is classed as functional, cell-based. In outline:
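J774A.1 cells at 5 × 10^4 cells/well adhered 3 h, then were incubated 24 h with compound serial dilutions (100–12.5 μM). MTT (5 mg/mL stock) was added for 3 h, formazan dissolved in DMSO, and OD read at 570 nm. The value is the % dead cells, 100 − [(OD treated/OD control) × 100]. 6-Mercaptopurine (1 μM) was the reference. At least three experiments, each in triplicate.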

Experiment [8] has as its system J774.A1. The experiment can be described thus: Antioxidant activity in mouse J774.A1 macrophages assessed as inhibition of LPS-induced nitrotyrosine formation at 25 to 50 uM preincubated for 1 hr followed by LPS stimulation and measured after 24 hrs by cytofluorimetry analysis. The following applies: dose 25-50 µM, time 25.0 hrs. The experiment is classed as functional, cell-based. In outline: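 J774A.1 cells (5 × 10^4 cells/well, 3 h adherence) were pretreated with compound (50–12.5 µM) for 1 h, then LPS (10 µg/mL) was added. After 24 h cells were PBS-washed, fixed for 20 min and permeabilized for 30 min. Rabbit anti-nitrotyrosine and secondary antibody were each applied for 30 min. Read-out was flow-cytometric mean fluorescence intensity versus LPS alone. Means ± SEM, ≥3 independent experiments, each in triplicate.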

Experiment [9] deals with J774.A1. The experiment is described as follows: Antiinflammatory activity in mouse J774.A1 macrophages assessed as inhibition of LPS-induced NO production at 1 uM preincubated for 1 hr followed by LPS stimulation and measured after 24 hrs by griess reagent based assay. The following applies: time 25 hrs. In kind it is functional. Put shortly: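 Murine J774A.1 cells (DMEM, 10% FBS) were plated at 5 × 10^4 cells/well and allowed to adhere for 3 h at 37 °C in 5% CO2. They were exposed to the agent in fresh medium for 1 h, then to E. coli LPS at 10 µg/mL for 24 h. Medium nitrite was measured with Griess reagent (10 min, room temperature, A550) and converted to µM against a sodium nitrite standard. Means ± SEM, ≥3 independent experiments, each in triplicate.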

Experiment [10] has as its system J774.A1. The experiment can be described thus: Antiinflammatory activity in mouse J774.A1 macrophages assessed as inhibition of LPS-induced iNOS expression at 1 uM preincubated for 1 hr followed by LPS stimulation and measured after 24 hrs by cytofluorimetry analysis. The following applies: time 25 hrs. The experiment is classed as functional. Put shortly: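 J774A.1 cells were plated at 5 × 10^4 cells/well and allowed to adhere for 3 h. The agent was added 1 h before LPS (10 µg/mL) and kept during stimulation; cells were harvested after 24 h. Cells were washed in PBS, fixed for 20 min and permeabilized for 30 min. Anti-iNOS primary and secondary antibodies were each applied for 30 min. Read-out was flow-cytometric mean fluorescence intensity versus LPS alone. Means ± SEM, ≥3 independent experiments, each in triplicate.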

Experiment [11] relates to J774.A1. The experiment can be described thus: Antiinflammatory activity in mouse J774.A1 macrophages assessed as inhibition of LPS-induced COX2 expression at 1 uM preincubated for 1 hr followed by LPS stimulation and measured after 24 hrs by cytofluorimetry analysis. In kind it is functional. The following applies: time 25 hrs. Put shortly:
as §2

Calls of active or inactive are those of the source. The rule behind the calls is not given here.

With `Cc1coc2c1C(=O)C(=O)c1c-2ccc2c1C(=O)CCC2(C)C`, the outcome in the experiment on J774.A1 [1] was Active. Moreover, the inhibition result in the experiment on J774.A1 [2], in the experiment with J774.A1 [3], in the experiment with J774.A1 [4], in the experiment with J774.A1 [5] and with J774.A1 [6] was “Active” each time.

On to `C[C@H]1COC2=C1C(=O)C(=O)c1c2ccc2c1CCCC2(C)C`, for which the result in the experiment on J774.A1 [7] was Active. For the same compound, the inhibition result in the experiment with J774.A1 [2], in the experiment on J774.A1 [3], with J774.A1 [4], in the experiment on J774.A1 [8] and in the experiment on J774.A1 [6] was “Active” in each case.

On to `CC(C)c1cc2c(cc1O)[C@@]1(C)CCCC(C)(C)C1=C(O)C2=O`, for which the result in the experiment on J774.A1 [7] was Active. Moreover, the inhibition entry with J774.A1 [2], in the experiment with J774.A1 [3] and in the experiment with J774.A1 [4] was “Active” each time.

Take `COC(=O)/C(=C\c1ccc2c3c1C(=O)O[C@H]3CCC2(C)C)C(C)C`: the result in the experiment with J774.A1 [7] was Active. Besides, the inhibition entry in the experiment on J774.A1 [2], in the experiment with J774.A1 [3] and in the experiment on J774.A1 [4] was “Active” in each case.

As to `Cc1cc2ccc3c(c2cc(O)c1=O)CCCC3(C)C`, the result with J774.A1 [7] was Active.

In the case of `CC(C)c1cc2c(cc1O)[C@@]1(CO)CCCC(C)(C)[C@@H]1CC2`, the result in the experiment with J774.A1 [7] was Active. Also, the inhibition result in the experiment on J774.A1 [2], in the experiment on J774.A1 [3] and in the experiment on J774.A1 [4] was “Active” throughout.

In the case of `CC(C)c1cc2ccc3c(c2c(O)c1O)C(=O)CCC3(C)C`, in the experiment with J774.A1 [7], the outcome was Active.

As to `CC(C)C1=CC2=C(C(=O)C1=O)[C@@]1(C)CCCC(C)(C)C1C[C@@H]2O` (stereo not given in full), in the experiment with J774.A1 [7], the outcome was Active.

For the compound `C[C@H]1CO[C@]2(C1)OC(=O)c1cc3c(cc12)CC(C)(C)CC3`, in the experiment on J774.A1 [7], the outcome was Active.

Take `COC(=O)[C@@H](N)CCCNC(=N)N[N+](=O)[O-]`: the inhibition at 1 µM in the experiment on J774.A1 [9] came out at 51.2%; with J774.A1 [10], 47.1%.

For the compound `COc1ccc2c(c1)c(CC(=O)O)c(C)n2C(=O)c1ccc(Cl)cc1` [INDOMETHACIN], the inhibition at 1 µM in the experiment with J774.A1 [11] turned out to be 47.8%.

For the compound `CC(C)c1cc2ccc3c(c2oc1=O)CCCC3(C)C`, in the experiment on J774.A1 [7], the outcome was Active.

On to `CC(C)/C(=C/c1ccc2c3c1C(=O)O[C@H]3CCC2(C)C)C(=O)O`, for which the inhibition result in the experiment on J774.A1 [2], with J774.A1 [3] and in the experiment with J774.A1 [4] was “Active” throughout.
